Experimental data reported in ChEMBL document CHEMBL4834437, “Improvement of Oral Bioavailability of Pyrazolo-Pyridone Inhibitors of the Interaction of DCN1/2 and UBE2M” (J Med Chem, 2021).

How the values were obtained:
[1] = Toxicity in C57BL/6 mouse assessed as adverse effect at 50 mg/kg, po administered as single dose measured after 48 hrs; type: organism-based; conditions: in vivo
How it was run: (§1)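 Mice were watched for adverse reactions for 48 h after a single iv (15 mg/kg) or oral (50 mg/kg) dose. Vehicle was EtOH/PG/PEG/PBS (10/10/40/39, pH 7.4) with 1% (w/v) […]-β-cyclodextrin.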

[2] = mouse, in vivo, po, 50 mg/kg, 24 h
[3] = Toxicity in C57BL/6 mouse assessed as adverse effect at 15 mg/kg, iv administered as single dose measured after 48 hrs; type: organism-based; conditions: in vivo; how it was run: as §1

Cmax [2]: 360 nM
SMILES: CCN1C(=O)[C@@H](NC(=O)c2cccc(C)c2)[C@@H](c2ccc(F)cc2)c2c(C)nn(-c3ccccc3)c21 (relative stereo)
Activity [1]: Non-Toxic
Activity [3]: Non-Toxic
